Legend:
[1] = system: HTR2C; test: PathHunter β-arrestin; assay type: cell-based; settings: 6 μM
In short: (§1)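 Vendor-run (DiscoveRx) PathHunter enzyme fragment complementation. β-Arrestin carries the EA fragment and the receptor carries ED; recruitment restores β-gal activity, read by chemiluminescence (RLU). Agonist % activity = vehicle-subtracted RLU relative to max control ligand (gpcrMAX) or to vehicle (orphanMAX). Antagonist % inhibition = 100% × (1 − vehicle-subtracted sample RLU / vehicle-subtracted EC80 agonist control RLU).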

[2] = system: CRHR2; test: PathHunter β-arrestin; assay type: cell-based; settings: antagonist mode, 6 μM
In short: (§2)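 Engineered cells express the receptor fused to one β-galactosidase fragment (ED) and β-arrestin fused to the complementing fragment (EA). Receptor activation recruits β-arrestin, which restores enzyme activity, and this is read by chemiluminescence (RLU). Agonist % activity is 100% × (test − vehicle)/(maximal control ligand − vehicle). Antagonist mode is challenged with an EC80 control agonist, and % inhibition is 100% × (1 − (test − vehicle)/(EC80 − vehicle)). Hits require >30% activity or >35% inhibition, plus a 3×SD RLU margin.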

[3] = system: SSTR5; test: PathHunter β-arrestin; assay type: cell-based; settings: agonist mode, 6 μM
[4] = system: PTGER4; test: PathHunter β-arrestin; assay type: cell-based; settings: 6 μM
In short: (§3)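 β-Arrestin recruitment to GPCR read by β-galactosidase fragment complementation and chemiluminescence. Agonist: % = 100 × (test − vehicle)/(max control ligand − vehicle), hit at >30% and RLU > baseline + 3 SD. Antagonist, against EC80 agonist: % inhibition = 100 × (1 − (test − vehicle)/(EC80 − vehicle)), hit at >35% and RLU < EC80 − 3 SD.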

[5] = system: AVPR1B; test: PathHunter β-arrestin; assay type: cell-based; settings: antagonist mode, 6 μM
In short: (§4)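 β-Arrestin recruitment assay: the enzyme acceptor is fused to β-arrestin and the ED fragment to the GPCR. Recruitment restores β-galactosidase, read by chemiluminescence. % activity = 100% × (test − vehicle)/(max control ligand − vehicle). % inhibition = 100% × (1 − (test − vehicle)/(EC80 control − vehicle)). An agonist hit needs >30% activity and RLU > baseline + 3×SD. An antagonist hit needs >35% inhibition and RLU < EC80 RLU − 3×SD.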

[6] = system: tumor suppressor miRNAs and onco-miRNAs; settings: JJ012 cell line; ref [7]; cited from earlier work
[7] = system: F2RL1; test: PathHunter β-arrestin; assay type: cell-based; settings: antagonist mode, 6 μM
In short: as §2

[8] = system: TLR6; test: western blot, JJ012 cells; assay type: cell-based, human; settings: vs untreated control, overnight incubation
[9] = system: SSTR3; test: PathHunter β-arrestin; assay type: cell-based; settings: 6 μM
In short: as §3

[10] = system: GPR92; test: PathHunter β-arrestin; assay type: cell-based; settings: 6 μM
In short: as §1

[11] = system: CALCRL-RAMP2; test: PathHunter β-arrestin; assay type: cell-based; settings: 6 μM
In short: as §4

[12] = system: HRH1; test: PathHunter β-arrestin; assay type: cell-based; settings: agonist mode, 6 μM
In short: as §1

[13] = system: miR-302C; settings: human chondrosarcoma; targets Nanog, c-Myc and Bmi1 also; ref [10]; cited from earlier work
[14] = system: NPY1R; test: PathHunter β-arrestin; assay type: cell-based; settings: antagonist mode, 6 μM
In short: as §1

[15] = system: TACR2; test: PathHunter β-arrestin; assay type: cell-based; settings: agonist mode, 6 μM
[16] = system: GPR103; test: PathHunter β-arrestin; assay type: cell-based; settings: 6 μM
In short: as §1

[17] = system: nucleolin; test: western blot, JJ012 cells; assay type: cell-based, human; settings: vs untreated control, overnight incubation
[18] = system: TACR3; test: PathHunter β-arrestin; assay type: cell-based; settings: antagonist mode, 6 μM
[19] = system: CCR6; test: PathHunter β-arrestin; assay type: cell-based; settings: antagonist mode, 6 μM
In short: as §2

[20] = system: mTOR kinase (mTORC1); settings: chondrosarcoma; ref [4],[5]; cited from earlier work
[21] = system: MRGPRX1; test: PathHunter β-arrestin; assay type: cell-based; settings: 6 μM
In short: as §1

[22] = system: CXCR1; test: PathHunter β-arrestin; assay type: cell-based; settings: antagonist mode, 6 μM
In short: as §2

[23] = system: EDG7; test: PathHunter β-arrestin; assay type: cell-based; settings: antagonist mode, 6 μM
In short: as §2

[24] = system: RXFP3; test: PathHunter β-arrestin; assay type: cell-based; settings: 6 μM
In short: as §3

[25] = system: TET1/2 and SOCS3; settings: human chondrosarcoma; ref previously reported ([8],[9]); cited from earlier work
[26] = system: F2R; test: PathHunter β-arrestin; assay type: cell-based; settings: agonist mode, 6 μM
In short: as §2

[27] = system: CCR9; test: PathHunter β-arrestin; assay type: cell-based; settings: 6 μM
In short: as §2

[28] = system: TLR6; test: RT2 qPCR primer assay, JJ012 cells; assay type: cell-based, human
In short: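 RNA was extracted, checked by spectrophotometry and reverse-transcribed. Custom RT2 SYBR-Green primer assays were run on three samples in technical triplicate. Ct was normalised to mean GAPDH/ACTB, ΔΔCt taken versus control, and fold change = 2^−ΔΔCt.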

[29] = system: GALR2; test: PathHunter β-arrestin; assay type: cell-based; settings: agonist mode, 6 μM
In short: as §2

[30] = system: DRD1; test: PathHunter β-arrestin; assay type: cell-based; settings: antagonist mode, 6 μM
In short: as §2

[31] = system: NMU1R; test: PathHunter β-arrestin; assay type: cell-based; settings: 6 μM
In short: as §1

[32] = system: CX3CR1; test: PathHunter β-arrestin; assay type: cell-based; settings: 6 μM
In short: as §2

[33] = system: MTNR1A; test: PathHunter β-arrestin; assay type: cell-based; settings: 6 μM
In short: as §1

[34] = system: PROKR2; test: PathHunter β-arrestin; assay type: cell-based; settings: antagonist mode, 6 μM

## Proline rich polypeptide 1 [PRP-1]
[1]; agonist mode
  % Activity: 1%
[1]; antagonist mode
  % Inhibition: −3%
[2]
  % Inhibition: −2%
[3]
  % Activity: 1%
[4]; agonist mode
  % Activity: 1%
[4]; antagonist mode
  % Inhibition: 4%
[5]
  % Inhibition: −2%
[6]
  miRNA regulation: upregulate tumor suppressor miRNAs and downregulate onco-miRNAs
[7]
  % Inhibition: 3%
[8]
  protein expression: increased in dose-dependent manner
[9]; agonist mode
  % Activity: 1%
[9]; antagonist mode
  % Inhibition: −5%
[10]; agonist mode
  % Activity: 1%
[10]; antagonist mode
  % Inhibition: 12%
[11]; agonist mode
  % Activity: 1%
[11]; antagonist mode
  % Inhibition: −1%
[12]
  % Activity: 1%
[13]
  miR-302c expression: epigenetically downregulates
[14]
  % Inhibition: 4%
[15]
  % Activity: 1%
[16]; agonist mode
  % Activity: 2%
[16]; antagonist mode
  % Inhibition: 6%
[17]
  protein expression: no changes in nucleolin protein expression
[18]
  % Inhibition: −1%
[19]
  % Inhibition: 2%
[20]
  mTOR kinase (mTORC1) inhibition: mTOR kinase (mTORC1) inhibitor in chondrosarcoma
[21]; agonist mode
  % Activity: 1%
[21]; antagonist mode
  % Inhibition: −2%
[22]
  % Inhibition: −1%
[23]
  % Inhibition: −3%
[24]; agonist mode
  % Activity: 6%
[24]; antagonist mode
  % Inhibition: −3%
[25]
  expression of TET1/2 and SOCS3: significant upregulation
[26]
  % Activity: −2%
[27]; agonist mode
  % Activity: 1%
[27]; antagonist mode
  % Inhibition: −6%
[28]; 1 μg/ml PRP-1, heat map, vs nontreated control, technical triplicates
  gene expression: high expression
[28]; qRT-PCR
  fold change (∆Ct): did not report significant fold change
[29]
  % Activity: 1%
[30]
  % Inhibition: −5%
[31]; agonist mode
  % Activity: 1%
[31]; antagonist mode
  % Inhibition: −3%
[32]; agonist mode
  % Activity: 1%
[32]; antagonist mode
  % Inhibition: 2%
[33]; agonist mode
  % Activity: 2%
[33]; antagonist mode
  % Inhibition: −9%
[34]
  % Inhibition: 8%

Source: article PMC5743405 (International Journal of Oncology, 2017)
